In ChEMBL document CHEMBL4219104, “Bicyclo((aryl)methyl)benzamides as inhibitors of GlyT1” (Bioorg Med Chem Lett, 2018):
≈ marks a conversion by molar mass, not a printed value.

Tests used:
[1] = Octanol-water partition coefficient, log D of the compound at pH 7.4; type: physicochemical
Summary of the method: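 logD determined empirically as ratio of compound partitioned between octanol and water at pH 7.4.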

[2] = Equilibrium solubility of the compound in phosphate buffer at pH 7.4 by UV-HPLC analysis; type: physicochemical
Summary of the method: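 Equilibrium solubility determined at pH 7.4.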

[3] = Tmax in Sprague-Dawley rat at 9 umol/kg, po; type: ADME, organism-based; conditions: in vivo
[4] = Cmax in Sprague-Dawley rat at 9 umol/kg, po; type: ADME, organism-based; design: dose 9 umol/kg, route oral; conditions: in vivo
[5] = Volume of distribution at steady state in Sprague-Dawley rat at 3 umol/kg, iv; type: ADME, organism-based; conditions: in vivo, read-out: Vdss
[6] = Ratio of drug level in brain to plasma in sc dosed CD-1 mouse; type: ADME, organism-based; conditions: read-out: BPR
Summary of the method: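 CD-1 mice dosed subcutaneously; brain and plasma levels compared as brain-to-plasma ratio.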

[7] = Ratio of drug level in brain to plasma in Sprague-Dawley rat at 3 umol/kg, iv; type: ADME; conditions: read-out: BPR
[8] = Oral bioavailability in Sprague-Dawley rat at 9 umol/kg; type: ADME, organism-based; conditions: in vivo

logD [1] | solubility thermodynamic [2] [µM] | SMILES | other results
2.9 | 124 (≈ 50.9 µg/mL) | CN1CCCC[C@H]1[C@@H](NC(=O)c1cccc(C(F)(F)F)c1Cl)c1ccccc1 | –
1.4 | – | Cc1cccc(C)c1C(=O)NC(c1ccncc1)C12CCC(CC1)CN2C (stereo not given) | –
1.3 | 462 (≈ 177 µg/mL) | CN1CC2CCC1([C@H](NC(=O)c1c(N)cccc1Cl)c1ccccc1)CC2 | –
1.3 | > 500 | CSc1ncccc1C(=O)N[C@H](c1ccccc1)C12CCC(CC1)CN2C | –
1.1 | > 500 | CN1CC2CCC1([C@H](NC(=O)c1c(Cl)ccnc1Cl)c1ccccc1)CC2 | –
0.8 | – | Cc1cccc(C)c1C(=O)NC(c1ccccc1)C12CC(CN1)C2 (stereo not given) | –
2.1 | – | Cc1cccc(C)c1C(=O)NC(c1cccc(-c2cnn(C)c2)c1)C12CCC(CC1)CN2C (stereo not given) | –
1.1 | – | Cc1cccc(C)c1C(=O)NC(c1ccccc1)C12CC(CN1C)C2 (stereo not given) | –
0.8 | 373 (≈ 136 µg/mL) | Cc1ccnc(C)c1C(=O)N[C@H](c1ccccc1)C12CCC(CC1)CN2C | –
2 | – | Cc1cccc(C)c1C(=O)NC(c1ccc(S(=O)(=O)CC2CC2)cc1)C12CCC(CC1)CN2C (stereo not given) | –
2.2 | 498 (≈ 201 µg/mL) | CN1CC2CCC1([C@H](NC(=O)c1ccnc(Cl)c1Cl)c1ccccc1)CC2 | –
1.9 | > 500 | CN1CC2CCC1([C@H](NC(=O)c1c(Cl)cccc1Cl)c1ccccc1)CC2 | –
1.1 | – | CCN1CC2CC1(C(NC(=O)c1c(C)cccc1C)c1ccccc1)C2 (stereo not given) | –
– | > 500 | CN1CC2CCC1([C@H](NC(=O)c1ccncc1Br)c1ccccc1)CC2 | –
1.4 | 481 (≈ 194 µg/mL) | CN1CC2CCC1([C@H](NC(=O)c1c(Cl)cncc1Cl)c1ccccc1)CC2 | –
1.3 | – | Cc1cccc(C)c1C(=O)NC(c1ccccc1)C12CCC(CC1)CN2 (stereo not given) | –
2.2 | 493 (≈ 199 µg/mL) | CN1CC2CCC1([C@H](NC(=O)c1cccc(Cl)c1Cl)c1ccccc1)CC2 | –

logD [1] | solubility thermodynamic [2] [µM] | SMILES | other results
1.5 | – | Cc1ccc(C(NC(=O)c2c(C)cccc2C)C23CCC(CC2)CN3C)o1 (stereo not given) | –
2.4 | > 500 | CN1CC2CCC1([C@H](NC(=O)c1ccnc(C(F)(F)F)c1F)c1ccccc1)CC2 | –
0.7 | 495 (≈ 195 µg/mL) | COc1cccc(OC)c1C(=O)N[C@H](c1ccccc1)C12CCC(CC1)CN2C | –
2.7 | > 500 | CN1CC2CCC1([C@@H](NC(=O)c1cccc(C(F)(F)F)c1Cl)c1ccccc1)CC2 | –
1.9 | 414 (≈ 150 µg/mL) | Cc1cccc(C)c1C(=O)N[C@H](c1ccccc1)C12CCC(CC1)CN2C | Tmax [3]: 1 h; Cmax [4]: 2450 nM; Vd [5]: 1.8 L/kg; Kp [6]: 0.4; Kp [7]: 0.2; bioavailability [8]: 105%
2.7 | > 482 | CN1CC2CCC1([C@H](NC(=O)c1cccc(C(F)(F)F)c1Cl)c1ccccc1)CC2 | –
1 | > 500 | COc1cncc(Cl)c1C(=O)N[C@H](c1ccccc1)C12CCC(CC1)CN2C | –
2.4 | – | CN1CC2CCC1(C(NC(=O)c1cccc(C(F)(F)F)c1Cl)c1ccncc1)CC2 (racemic) | –
1.6 | – | CN1CC2CCC1(C(NC(=O)c1cccc(C(F)(F)F)c1Cl)c1ccccn1)CC2 (racemic) | –
3 | – | Cc1ccccc1C(NC(=O)c1cccc(C(F)(F)F)c1Cl)C12CCC(CC1)CN2C (racemic) | –
2.3 | – | CN1CC2CCC1(C(NC(=O)c1cccc(C(F)(F)F)c1Cl)c1cccnc1)CC2 (racemic) | –
3.3 | – | CN1CC2CCC1(C(NC(=O)c1cccc(C(F)(F)F)c1Cl)c1cccc(Br)c1)CC2 (racemic) | –
2 | – | CN1CC2CCC1(C(NC(=O)c1cccc(C(F)(F)F)c1Cl)c1ccco1)CC2 (racemic) | –
3 | – | Cc1cccc(C(NC(=O)c2cccc(C(F)(F)F)c2Cl)C23CCC(CC2)CN3C)c1 (racemic) | –
2.7 | – | COc1ccc(C(NC(=O)c2cccc(C(F)(F)F)c2Cl)C23CCC(CC2)CN3C)cc1 (racemic) | –
2.7 | – | CN1CC2CCC1(C(NC(=O)c1cccc(C(F)(F)F)c1Cl)c1ccccc1)CC2 (racemic) | –

SMILES | logD [1] | solubility thermodynamic [2] [µM] | other results
CCN1C2CCC1(C(NC(=O)c1c(C)cccc1C)c1ccccc1)CC2 (stereo not given) | 2.1 | – | –
Cc1cccc(C)c1C(=O)NC(c1ccccc1)C12CCC(CC1)N2C1CC1 (stereo not given) | 1.1 | – | –
Cc1cccc(C)c1C(=O)NC(c1ccncc1)C12CCC(CC1)N2 (stereo not given) | 0.9 | – | –
Cc1cccc(C)c1C(=O)NC(c1ccccc1)C12CCC(CC1)N2 (stereo not given) | 1.4 | – | –
Cc1cccc(C)c1C(=O)NC(c1ccccc1)C12CCC(CC1)N2C (stereo not given) | 1.9 | – | –
Cc1cccc(C)c1C(=O)NC(c1ccccc1)C12CCC(CC1)N2C(C)C (stereo not given) | 1.9 | – | –
